Source: PubChem BioAssay (several laboratories)
NPY-Y1 antag: NPY-Y1 receptor antagonists, primary screen, cell-based | inhibition, % at 3.6 µM | 200,000 compounds, 1% hits | AID 1040, 2008 | HEK293-CNG Y1 cells, membrane potential fluorescence; NPY at EC95, then isoproterenol;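 active means inhibition above the campaign mean inhibition of all tested compounds plus 3 SD, cut at about 20% in these data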;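 further: 0% = DMSO wells given NPY plus isoproterenol and 100% = isoproterenol alone without NPY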
Target sequence (P25929 whole entry, looked up): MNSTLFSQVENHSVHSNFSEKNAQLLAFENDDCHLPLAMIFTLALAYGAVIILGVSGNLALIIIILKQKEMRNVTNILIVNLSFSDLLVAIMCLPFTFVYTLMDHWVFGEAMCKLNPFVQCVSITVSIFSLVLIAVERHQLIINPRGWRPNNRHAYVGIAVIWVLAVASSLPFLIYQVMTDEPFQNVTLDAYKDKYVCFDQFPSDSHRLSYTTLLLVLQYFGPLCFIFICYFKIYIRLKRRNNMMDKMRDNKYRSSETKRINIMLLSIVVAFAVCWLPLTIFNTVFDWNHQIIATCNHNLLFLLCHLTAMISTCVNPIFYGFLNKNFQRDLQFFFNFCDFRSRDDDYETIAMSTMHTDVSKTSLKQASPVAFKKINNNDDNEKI
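Assay system: HEK293 cells with Y1 receptor plus CNG channel | Probe or stimulus: NPY (25 nM), isoproterenol (1 µM), Ro 20-1724 (25 µM) | Timing: Compound incubation 1 h at room temperature, readout 45 min post-stimulation | Measured by: Membrane-potential fluorescent dye readout | Benchmarks: High control isoproterenol alone, low control NPY with isoproterenol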
MDM2 E3 inh: MDM2-luciferase reporter signal enhancers, primary screen, MDM2 E3 ligase inhibitor project, cell-based, luminescence, 1536-well; E3 ubiquitin-protein ligase Mdm2 (Homo sapiens), Q00987; cell-based MDM2 ubiquitination luciferase reporter, 2 h; 0 = plate control, 100 = twice control, blank-subtracted; signal enhancement, % at 5 µM; 210,000 compounds, 0.11% hits; AID 1230, 2008;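 active means signal enhancement of 30% or more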;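 further: luminescence tracks abundance of the self-degrading MDM2-luciferase fusion protein; higher signal means inhibition of MDM2 E3 ligase activity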
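Timing – 2 h compound exposure at 37 °C · Assay system – mammalian cells stably expressing self-ubiquitinating, self-degrading MDM2 E3–luciferase fusion · Amount – 2000 cells seeded into each well · Measure – % luminescence enhancement versus blank-corrected plate control mean · Measured by – SteadyLite luminescence, 15 min reagent step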
NPY1 pot ag: NPY-Y1 receptor potentiators or agonists, primary screen, cell-based | activation, % at 3.6 µM | NPY-Y1 expressing cells, potentiator/agonist activation | Neuropeptide Y receptor type 1 (Homo sapiens), P25929 | AID 1304, 2008 | 220,000 compounds, 0.37% hits; in the data active means activation above about 33%, passing the limit was not always enough;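 further: cells stimulated with NPY at EC10 then isoproterenol at EC100; 0% = low agonist plus stimulus and 100% = saturating agonist plus stimulus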
NPY2 pot ag: NPY-Y2 potentiators or agonists, primary screen, cell-based; Neuropeptide Y receptor type 2 (Homo sapiens), P49146; cells expressing NPY-Y2, potentiator/agonist read-out; activation, % at 3.6 µM; 220,000 compounds, 0.45% hits; AID 1359, 2008; in the data active means activation above about 27%;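 further: cells stimulated with NPY near EC25 plus isoproterenol at EC100; 0% = vehicle plus submaximal agonist and 100% = vehicle plus saturating agonist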
Measles CPE: compounds protecting cells from measles virus cytopathic effect, primary screen, measles RdRp inhibitor project, single point, MLSMR library, absorbance; protection (pct of control), % at 4 µM; Measles virus-infected cells, CPE protection; 140,000 compounds, 1.5% hits; in the data active means protection mostly above about 24%, no sharp cut-off; inactive means mostly below about 26%
NPY-Y2 antag: NPY-Y2 receptor antagonists, primary screen, cell-based; NPY-Y2 expressing cells, antagonist mode; Neuropeptide Y receptor type 2 (Homo sapiens), P49146; 140,000 compounds, 0.99% hits; AID 793, 2007; inhibition, % at 2.7 µM; in the data active means inhibition above about 17%;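 further: 0% = vehicle with agonist challenge and 100% = reference antagonist with challenge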
NPY-Y2 pot conf: NPY-Y2 potentiators or agonists, confirmation, cell-based; shares compounds with NPY2 pot ag; cell-based NPY-Y2 potentiator/agonist assay; activation, % at 3.6 µM; 450 compounds, 20% hits; AID 1539, 2009; in the data active means activation above about 33%
NPY-Y1 counter: NPY-Y1 potentiators or agonists, counter-screen for NPY-Y2 potentiator project, cell-based, fluorescence. shares compounds with NPY2 pot ag. Y1 HEK293-CNG cells, membrane potential fluorescence. activation, % at 3.6 µM. 450 compounds, 20% hits; in the data active means activation above about 45%;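 further: cells stimulated with submaximal NPY then isoproterenol with phosphodiesterase inhibitor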
NPY-Y1 agonist 2: NPY-Y1 direct agonists, selectivity assay for NPY-Y2 potentiator project, cell-based, fluorescence | 450 compounds, 37% hits | AID 1702, 2009 | HEK293 Y1-CNGC, membrane potential fluorescence, agonism | activation, % at 3.6 µM | shares compounds with NPY2 pot ag;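 active means activation above the mean of DMSO-only control wells plus 3 SD, cut at about 18% in these data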;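 further: cells stimulated with 1 µM isoproterenol plus the PDE inhibitor Ro 20-1724; 0% = isoproterenol with DMSO and no NPY and 100% = 40 nM NPY; Y1 agonists lower the membrane potential dye signal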
CNGC inh: CNGC cAMP sensor activity inhibitors, counter-screen for NPY-Y2 potentiator project, cell-based, HEK293-CNG parental, membrane potential fluorescence; shares compounds with NPY2 pot ag; isoproterenol cAMP; inhibition, % at 3.6 µM; 450 compounds, 32% hits; AID 1703, 2009;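 active means inhibition above the control-well mean plus 3 SD of those wells, cut at about 22% in these data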;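 further: 0% = DMSO with isoproterenol and 100% = DMSO without isoproterenol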
Y2 agonist ctr: NPY-Y2 direct agonists, counter-screen for NPY-Y2 potentiator project, cell-based, fluorescence. shares compounds with NPY2 pot ag. 450 compounds, 56% hits. activation, % at 3.6 µM. AID 1710, 2009. HEK293 Y2/CNGC cells, membrane potential fluorescence, agonist mode;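 active means activation above the mean of solvent-only control wells plus 3 SD, cut at about 10% in these data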;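 further: cells stimulated by isoproterenol with no NPY added so direct agonism is tested; 0% = DMSO with isoproterenol alone and 100% = NPY at EC100 plus isoproterenol; agonism lowers probe fluorescence through less cAMP and CNG channel opening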
* = called active by the depositor; / = no result given. Sampled rows, rich in hits. Any-hit rate of the full collection: about 2.8%.

SMILES | NPY-Y1 antag | MDM2 E3 inh | NPY1 pot ag | NPY2 pot ag | Measles CPE | NPY-Y2 antag | NPY-Y2 pot conf | NPY-Y1 counter | NPY-Y1 agonist 2 | CNGC inh | Y2 agonist ctr
O=C(Nc1ccc(C(F)(F)F)cc1)N1CCN(c2ccnc3cc(Cl)ccc23)CC1 | / | -17 | -14 | -31 | / | / | / | / | / | / | /
COc1ccc(C2CC(=O)c3sc(NC(C)=O)nc3C2)cc1 (stereo unspecified) | 6 | -9 | -25 | -1 | 16 | 3 | / | / | / | / | /
c1ccc(-c2nc(-c3cccs3)[nH]c2-c2ccccc2)cc1 | -9 | -6 | 37 | 41* | 13 | -2 | 28 | 46* | 27* | 26* | 28*
Nc1nc(CN2CCN(c3ccccn3)CC2)nc(Nc2ccc(Cl)cc2)n1 | -3 | -31 | -1 | 6 | 6 | 2 | / | / | / | / | /
COCCN1C(=O)C(CC(=O)Nc2ccc(C(C)=O)cc2)SC1=Nc1ccccc1 (stereo unspecified) | -12 | -1 | 30 | 43* | 5 | -3 | 37* | 49* | 42* | 34* | 34*
O=C(Nc1ccccc1)Nc1ncc([N+](=O)[O-])s1 | 3 | -49 | 21 | 31* | / | / | 13 | -12 | -11 | 8 | -3
O=S(=O)(c1ccccc1)N1CCC(O)(CSc2ccc(Cl)cc2)CC1 | 9 | -4 | -14 | 34* | 10 | 3 | -13 | -56 | 12 | -16 | 5
CC1(C)CC(=O)C(C=NCCCO)=C(O)C1 | 1 | -4 | 2 | 3 | 12 | 1 | / | / | / | / | /
Cc1ccc(NS(=O)(=O)c2ccc(C(=O)N3CCN(c4ncccn4)CC3)cc2)cc1 | -1 | -29 | 8 | 35* | / | / | -5 | -19 | -20 | -10 | -13
CC(C)C(=O)Nc1ccc(N2CCN(c3ccc(F)cc3)CC2)cc1 | 16 | -12 | -2 | 31* | / | / | 1 | 13 | 3 | 4 | -3
O=S(=O)(c1cnc(Cl)c(Cl)c1)N1CCc2ccccc21 | / | -15 | 31 | 42* | / | / | 21 | 17 | 11 | 32* | 23*
N=C1CCC(=N)c2c1c(O)c1ccccc1c2O | / | -16 | 32 | 41* | / | / | 21 | 23 | 23* | 21 | 18*
CC(O)CNc1nc(Cl)c(C#N)s1 (stereo unspecified) | 5 | -11 | 2 | 6 | / | / | / | / | / | / | /
CC(C)(C)n1nnnc1C(c1cccc(C#N)c1)N1CCCc2ccccc21 (stereo unspecified) | 16 | -1 | 14 | 27* | 5 | 6 | 4 | 1 | -1 | 7 | 10
CCc1c(C)nc2ncnn2c1NCCc1ccc(Cl)cc1 | -3 | 5 | 12 | 4 | / | / | / | / | / | / | /
